Reference: publication PMC3346932 (Molecular Imaging and Biology, 2011)
Read-outs that look alike come from different tables or passages of the source. Blank lines part the entries; values can stand above or below the molecule they belong to. Where a SMILES comes first, the peptide text is derived from it. Bridges are numbered along the chain shown (N, C = ends). Where no end group is shown, it is not given here. The star is where a group is joined. IRDye800CW = CC1(C)C(/C=C/C2=C(Oc3ccc(S(=O)(=O)O)cc3)C(=C/C=C3/N(CCCCS(=O)(=O)O)c4ccc(S(=O)(=O)O)cc4C3(C)C)/CCC2)=[N+](CCCCCC(=O)*)c2ccc(S(=O)(=O)[O-])cc21

What was measured:
[1] = HPLC degradation study of ICG in saline; assay type: physicochemical; details: 100 μg/mL ICG in saline, by 25 h
[2] = test system: lymphatic vasculature of C57BL/6 mice; test: in vivo NIR fluorescence lymphatic imaging; parameters: species or system mouse; details: intradermal 20 μL of 500 μM ICG or 100 μM cABD-IRDye800
Summary of the method: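 Shaved female C57BL/6 mice, 6–7 weeks old, under 2–3% isoflurane on a 37° heating pad (~30 min per animal). Intradermal injection at the tail base, with the injection site taped over. Illumination by a 785 nm laser diode (80 mW) expanded to an ~8 cm area. EMCCD capture through an 830 nm bandpass filter at 200 ms per frame. Mice monitored during and after imaging.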

[3] = test system: inguinal lymph node of C57BL/6 mice; test: lymphatic clearance from inguinal lymph node, NIR fluorescence imaging; assay type: in vivo, mouse; details: for percent of maximal fluorescence intensity retained over the study period: intradermal, 0–50 min, normalized to maximum
Summary of the method: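 C57BL/6 mice were induced with 2–3% isoflurane and kept under <1% for 50 min at 37°. […] A region near the inguinal node was imaged at 200 ms/frame at 0.5, 2.5, 15, 30 and 50 min. Signal was normalized to each agent's maximum node intensity; Student's t test, α = 0.05.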

[4] = ref [27], cited from earlier work
[5] = reference standard; ref [53]; cited from earlier work
[6] = water-octanol partition coefficient; assay type: physicochemical
[7] = fluorescence optical properties; assay type: physicochemical; details: 785/830 nm
mouse serum albumin = mouse serum albumin (mouse, UniProt P07724 25-608); test: SPR

ICG peak remaining [1]: 30%
degradation peak [1]: 70%
percent of maximal fluorescence intensity retained over the study period [3]: at least 80%
Molecule: CC1(C)C(/C=C/C=C/C=C/C=C2\N(CCCCS(=O)(=O)O)c3ccc4ccccc4c3C2(C)C)=[N+](CCCCS(=O)(=O)[O-])c2ccc3ccccc3c21 [ICG, indocyanine green]
adverse events during and after imaging [2]: none
half life ([4]; ambient temperature under normal light): 14 h
half life ([4]; aqueous solution, darkness, low temperature (8°C)): approximately 20 h
half life ([4]; aqueous solution, exposure to light at 786 nm): 2.3 h
known lifetime [5]: 0.56 ns

percent of maximum fluorescence remaining at 50 min ([3]; intradermal 20 μL of 100 μM, 50 min): less than 30%
Molecule: CC1(C)C(/C=C/C2=C(Oc3ccc(S(=O)(=O)O)cc3)C(=C/C=C3/N(CCCCS(=O)(=O)O)c4ccc(S(=O)(=O)[O-])cc4C3(C)C)/CCC2)=[N+](CCCCCC(=O)O)c2ccc(S(=O)(=O)O)cc21 [IRDye800]

Molecule: CC[C@H](C)[C@H](NC(=O)[C@H](CC(C)C)NC(=O)[C@H](CCCNC(=N)N)NC(C)=O)C(=O)N[C@@H](CCC(=O)O)C(=O)N[C@@H](CC(=O)O)C(=O)N[C@H](C(=O)N[C@H]1CSSC[C@@H](C(=O)N[C@@H](CC(C)C)C(=O)N[C@@H](Cc2c[nH]c3ccccc23)C(=O)N[C@@H](CCC(=O)O)C(=O)N[C@@H](CC(=O)O)C(=O)N[C@@H](CC(=O)O)C(=O)N[C@@H](CCCCNC(=O)CCCCCN2C(=CC=C3CCCC(C=CC4=[N+](CCCCS(=O)(=O)O)c5ccc(S(=O)(=O)[O-])cc5C4(C)C)=C3Oc3ccc(S(=O)(=O)O)cc3)C(C)(C)c3cc(S(=O)(=O)O)ccc32)C(N)=O)NC(=O)CNC(=O)[C@H](Cc2c[nH]c3ccccc23)NC(=O)[C@H](CCCNC(=N)N)NC(=O)[C@@H]2CCCN2C(=O)[C@H](CC(C)C)NC1=O)[C@@H](C)CC [cABD-IRDye800] (Ac-RLIEDICLPRWGCLWEDDK(IRDye800CW)-NH2; disulfide 7-13; N-terminus and C-terminus assumed)
logP [6]: -0.53
adverse events during and after imaging [2]: none
percent of maximal fluorescence intensity retained over the study period [3]: at least 80%
lifetime relative to ICG [7]: 1.6 times

Kd (mouse serum albumin): 32 nM
Molecule: RLIEDICLPRWGCLWEDDK (disulfide 7-13; also: Dylight680 conjugated, site not given here) [cABD conjugated to Dylight680]
